25 compounds from ChEMBL document CHEMBL4706639, “Discovery of Novel Azetidine Amides as Potent Small-Molecule STAT3 Inhibitors” (J Med Chem, 2021) can be followed below.

A word on the EC50: it is the concentration that produces a half-maximal response. By IC50 is commonly meant the point on the concentration scale where inhibition reaches its midpoint.

Experiment [1] relates to MDA-MB-231. Kind of experiment: Antiproliferative activity against human MDA-MB-231 cells assessed as reduction in cell viability incubated for 72 hrs by CyQuant assay. The experiment is classed as functional, cell-based. Conditions: MDA-MB-231, 72 h.
In a further experiment the test system is NIH3T3. Kind of experiment: Inhibition of oligonucleotide [32P]-labelled 5'-AGATTTCTAGGAATTCAA probe binding to STAT5 homodimer in mouse NIH3T3 nuclear extract at 10 uM preincubated for 30 mins followed by MGFe probe addition by EMSA analysis.
For experiment [2], the target named is T1, Signal transducer and activator of transcription 1 (Mus musculus) (UniProt P42225).
T1 sequence (whole entry): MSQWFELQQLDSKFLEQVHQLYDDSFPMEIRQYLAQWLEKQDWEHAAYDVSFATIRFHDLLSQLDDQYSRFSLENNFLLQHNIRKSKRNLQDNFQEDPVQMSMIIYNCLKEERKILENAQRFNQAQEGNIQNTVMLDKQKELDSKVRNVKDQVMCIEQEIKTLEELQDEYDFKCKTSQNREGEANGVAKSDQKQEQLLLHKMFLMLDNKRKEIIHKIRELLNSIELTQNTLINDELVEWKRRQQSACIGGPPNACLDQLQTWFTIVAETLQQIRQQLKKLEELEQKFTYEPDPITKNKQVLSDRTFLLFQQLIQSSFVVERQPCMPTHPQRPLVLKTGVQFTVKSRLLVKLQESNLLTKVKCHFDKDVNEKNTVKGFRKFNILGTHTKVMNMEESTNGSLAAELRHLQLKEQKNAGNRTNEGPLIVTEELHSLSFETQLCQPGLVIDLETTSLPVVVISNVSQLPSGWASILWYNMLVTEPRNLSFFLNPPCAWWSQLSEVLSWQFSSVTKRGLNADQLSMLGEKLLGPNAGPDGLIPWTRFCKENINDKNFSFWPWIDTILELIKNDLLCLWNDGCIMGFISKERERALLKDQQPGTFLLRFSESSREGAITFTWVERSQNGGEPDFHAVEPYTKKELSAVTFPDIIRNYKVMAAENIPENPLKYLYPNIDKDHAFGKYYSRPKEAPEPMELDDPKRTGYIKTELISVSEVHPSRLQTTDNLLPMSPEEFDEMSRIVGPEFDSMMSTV
Description: Inhibition of oligonucleotide [32P]-labelled 5'-AGCITCATTTCCCGTAAATCCCTA probe binding to STAT1 homodimer in mouse NIH3T3 nuclear extract at 10 uM preincubated for 30 mins followed by hSIE probe addition by EMSA analysis. On the technique in general: In EMSA bound probe runs differently from free probe, usually more slowly.

Experiment [3] has as its target T2, Signal transducer and activator of transcription 3 (Mus musculus, UniProt P42227). Kind of experiment: Inhibition of oligonucleotide [32P]-labelled 5'-AGCITCATTTCCCGTAAATCCCTA probe binding to STAT3 SH2 domain in mouse NIH3T3/v-Src nuclear extract preincubated for 30 mins followed by hSIE probe addition by EMSA analysis. The experiment is classed as subcellular, Nucleus.

The subject of another experiment is MCF7. Kind of experiment: Antiproliferative activity against human MCF7 cells assessed as reduction in cell viability incubated for 72 hrs by CyQuant assay. Format: functional, cell-based. The conditions noted are these: MCF7, 72 h.
The next experiment has as its system MCF-10A. Kind of experiment: Cytotoxicity against human MCF-10A cells assessed as reduction in cell viability incubated for 72 hrs by CyQuant assay. The experiment is classed as cell-based.
The subject of experiment [4] is MDA-MB-468. Kind of experiment: Antiproliferative activity against human MDA-MB-468 cells harbouring STAT3 assessed as reduction in cell viability incubated for 72 hrs by CyQuant assay. Format: functional, cell-based. Conditions: MDA-MB-468, 72 h.
Experiment [5] deals with MDA-MB-468. Description: Antiproliferative activity against human MDA-MB-468 cells harbouring STAT3 assessed as reduction in cell viability at upto 10 uM incubated for 72 hrs by CyQuant assay. Format: functional, cell-based. The conditions noted are these: dose microM <=10, time 72.0 hrs.
In experiment [6] the test system is MDA-MB-231. Description: Antiproliferative activity against human MDA-MB-231 cells harbouring STAT3 assessed as reduction in cell viability at upto 10 uM incubated for 72 hrs by CyQuant assay. The experiment is classed as functional, cell-based.
Experiment [7] in a line: Inhibition of oligonucleotide [32P]-labelled 5'-AGATTTCTAGGAATTCAA probe binding to STAT5 homodimer in mouse NIH3T3 nuclear extract preincubated for 30 mins followed by MGFe probe addition by EMSA analysis.
The test system of experiment [8] is MDA-MB-231. Description: Anticlonogenic activity against human MDA-MB-231 cells assessed as inhibition of colony formation at 0.5 to 1 uM incubated for 4 hrs by crystal violet staining based assay. Conditions: dose 0.5-1 µM. The experiment is classed as functional, cell-based. The essentials: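 MDA-MB-231 cells seeded as single-cell cultures (250 cells per well), treated once the next day with compound at 0–1 μM and grown until large colonies were visible. Colonies stained with crystal violet for 4 h and photographed. Three independent determinations.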

Experiment [9] addresses T2, Signal transducer and activator of transcription 3. Description: Inhibition of oligonucleotide [32P]-labelled 5'-AGCITCATTTCCCGTAAATCCCTA probe binding to STAT3 SH2 domain (unknown origin) preincubated for 30 mins followed by hSIE probe addition by EMSA analysis.

Structures are written as SMILES. The source made the active and inactive calls. The rule behind the calls is not given here. Some results are limits rather than exact numbers.

T2 sequence (P42227 whole entry, the tested form may be a part): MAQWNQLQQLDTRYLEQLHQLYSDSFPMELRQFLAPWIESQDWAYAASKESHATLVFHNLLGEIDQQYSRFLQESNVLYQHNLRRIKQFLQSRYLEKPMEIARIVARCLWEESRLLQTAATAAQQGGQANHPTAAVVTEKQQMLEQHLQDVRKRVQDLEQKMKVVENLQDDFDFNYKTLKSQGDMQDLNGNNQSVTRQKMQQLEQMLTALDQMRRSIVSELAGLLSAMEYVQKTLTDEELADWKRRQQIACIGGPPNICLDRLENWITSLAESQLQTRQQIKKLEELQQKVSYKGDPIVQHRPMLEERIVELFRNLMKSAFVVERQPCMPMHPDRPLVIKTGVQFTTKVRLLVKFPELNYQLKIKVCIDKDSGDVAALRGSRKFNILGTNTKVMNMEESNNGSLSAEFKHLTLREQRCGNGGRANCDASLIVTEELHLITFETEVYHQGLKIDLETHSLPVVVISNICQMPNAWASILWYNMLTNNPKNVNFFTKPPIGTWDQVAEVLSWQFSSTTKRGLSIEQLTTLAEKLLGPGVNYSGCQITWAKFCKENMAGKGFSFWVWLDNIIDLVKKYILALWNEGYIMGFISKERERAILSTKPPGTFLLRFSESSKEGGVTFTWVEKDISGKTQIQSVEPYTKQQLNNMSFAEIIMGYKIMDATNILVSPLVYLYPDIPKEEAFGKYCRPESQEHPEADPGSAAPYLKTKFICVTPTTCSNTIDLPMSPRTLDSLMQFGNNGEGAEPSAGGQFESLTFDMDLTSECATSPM

Regarding `COC(=O)c1ccc(N(Cc2ccc(C3CCCCC3)cc2)C(=O)[C@H]2CCN2S(=O)(=O)c2c(F)c(F)c(F)c(F)c2F)c(F)c1`, in the experiment on MDA-MB-231 [1], the EC50 amounted to 4.4 µM. Further, the inhibition result (in the experiment with NIH3T3; in experiment [2]) was “Active” each time. Further, the IC50 in [3] was above 4 µM.
`O=C(O)c1ccc(N(Cc2ccc(C3CCOCC3)cc2)C(=O)[C@H]2CCN2S(=O)(=O)c2c(F)c(F)c(F)c(F)c2F)cc1O`: the inhibition entry (in the experiment with NIH3T3; in experiment [2]) was “Active” throughout.
With `O=C(O)c1ccc(N(Cc2ccc(C3CCOCC3)nc2)C(=O)[C@H]2CCN2S(=O)(=O)c2c(F)c(F)c(F)c(F)c2F)cc1O`, the inhibition result (in the experiment on NIH3T3; in experiment [2]) was “Active” each time.
On to `O=C([C@H]1CCN1S(=O)(=O)c1c(F)c(F)c(F)c(F)c1F)N(Cc1ccc(C2CCCCC2)cn1)c1cc2[nH]ncc2cc1F`, for which the EC50 in the experiment with MDA-MB-231 [1] worked out at 2.3 µM; in the experiment on MCF7, 4.8 µM; in the experiment with MCF-10A, 4.9 µM; in the experiment on MDA-MB-468 [4], 3.2 µM.
In the case of `O=C(O)c1ccc(N(Cc2ccc(C3CCCCC3)cc2)C(=O)[C@H]2CCN2S(=O)(=O)c2c(F)c(F)c(F)c(F)c2F)cc1O`, the Activity result in the experiment on MDA-MB-468 [5] is “inactive”; in the experiment on MDA-MB-231 [6] (dose microM <=10, time 72.0 hrs), “inactive”. In experiment [7], this compound came in with an IC50 of 9.3 µM.
Turning to `O=C(NO)c1ccc(N(Cc2ccc(C3CCCCC3)cc2)C(=O)[C@H]2CCN2S(=O)(=O)c2c(F)c(F)c(F)c(F)c2F)c(F)c1`, the inhibition result (in the experiment on NIH3T3; in experiment [2]) was “Active” throughout.
As for `COC(=O)c1ccc(N(Cc2cnc(C3CCCCC3)cn2)C(=O)[C@H]2CCN2S(=O)(=O)c2c(F)c(F)c(F)c(F)c2F)cc1O`, the IC50 in experiment [3] came out at 7.5 µM. Moreover, the EC50 in the experiment with MCF7 is 5.7 µM; with MCF-10A, 3.8 µM; in the experiment with MDA-MB-468 [4], 1.6 µM. Moreover, the inhibition result with MDA-MB-231 [8] is “Active”.
For the compound `O=C([C@H]1CCN1S(=O)(=O)c1c(F)c(F)c(F)c(F)c1F)N(Cc1ccc(C2CCCCC2)cn1)c1ccc2c(=O)[nH]ccc2c1`, the EC50 was determined as 1.2 µM in the experiment on MDA-MB-231 [1], 2.2 µM with MCF7, 2.7 µM in the experiment on MCF-10A and 2 µM with MDA-MB-468 [4].
On to `NC(=O)c1ccc(N(Cc2ccc(C3CCCCC3)cn2)C(=O)[C@H]2CCN2S(=O)(=O)c2c(F)c(F)c(F)c(F)c2F)c(F)c1`, for which the IC50 in experiment [9] was above 2 µM.
Consider `O=C(O)c1coc(N(Cc2ccc(C3CCCCC3)cc2)C(=O)[C@H]2CCN2S(=O)(=O)c2c(F)c(F)c(F)c(F)c2F)n1`, for which the IC50 in experiment [3] is above 5 µM.
Turning to `O=C([C@H]1CCN1S(=O)(=O)c1c(F)c(F)c(F)c(F)c1F)N(Cc1ccc(C2CCCCC2)cc1)c1ccc2c(=O)[nH]ccc2c1`, the EC50 is 1.4 µM in the experiment with MDA-MB-231 [1], 6.2 µM in the experiment on MCF7, 5.3 µM with MCF-10A and 3.8 µM in the experiment with MDA-MB-468 [4].
Take `O=C(O)c1ccc(N(Cc2ccc(C3CCCCC3)nc2)C(=O)[C@H]2CCN2S(=O)(=O)c2c(F)c(F)c(F)c(F)c2F)cc1O`: the inhibition entry (in the experiment with NIH3T3; in [2]) was “Active” each time.
In turn, `O=C(NO)c1ccc(N(Cc2cnc(C3CCCCC3)cn2)C(=O)[C@H]2CCN2S(=O)(=O)c2c(F)c(F)c(F)c(F)c2F)c(F)c1` displayed an IC50 in [9] above 2 µM.
In the case of `O=C(O)c1cc(F)c(N(Cc2ccc(C3CCCCC3)cc2)C(=O)[C@H]2CCN2S(=O)(=O)c2c(F)c(F)c(F)c(F)c2F)cc1O`, the inhibition result (in the experiment with NIH3T3; in [2]) was “Active” throughout.
Regarding `COC(=O)c1ccc(N(Cc2ccc(C3CCCCC3)cc2)C(=O)[C@H]2CCN2S(=O)(=O)c2c(F)c(F)c(F)c(F)c2F)cc1O`, the EC50 in the experiment on MDA-MB-231 [1] amounted to 2.7 µM. The inhibition result (with NIH3T3; in experiment [2]) was “Active” throughout. The concentration for half-maximal inhibition (IC50) in experiment [3] was above 4 µM.
`O=C(NO)c1ccc(N(Cc2ccc(C3CCOCC3)cc2)C(=O)[C@H]2CCN2S(=O)(=O)c2c(F)c(F)c(F)c(F)c2F)cc1`: the EC50 with MDA-MB-231 [1] is 4 µM; with MCF7, above 10 µM; with MCF-10A, 4.3 µM; in the experiment with MDA-MB-468 [4], 2.1 µM.
Regarding `COC(=O)c1ccc(N(Cc2cnc(C3CCCCC3)cn2)C(=O)[C@H]2CCN2S(=O)(=O)c2c(F)c(F)c(F)c(F)c2F)c(F)c1`, in experiment [3], the IC50 was above 10 µM. Also, the EC50 came to 8.9 µM with MCF7, 4 µM with MCF-10A and 1.4 µM with MDA-MB-468 [4]. Moreover, the inhibition entry in the experiment on MDA-MB-231 [8] is “Active”.
Take `O=C(NO)c1ccc(N(Cc2ccc(C3CCCC3)cc2)C(=O)[C@H]2CCN2S(=O)(=O)c2c(F)c(F)c(F)c(F)c2F)cc1`: the EC50 with MDA-MB-231 [1] was determined as 3.1 µM; in the experiment with MCF7 it was 7.2 µM; in the experiment with MCF-10A, 7.3 µM; in the experiment on MDA-MB-468 [4], 1.8 µM.
Take `O=C(O)c1ccc(N(Cc2ccc(C3CCCCC3)cc2)C(=O)[C@H]2CCN2S(=O)(=O)c2c(F)c(F)c(F)c(F)c2F)c(F)c1`: the EC50 in the experiment with MDA-MB-231 [1] was above 10 µM. Further, the IC50 in experiment [7] came to 17.5 µM.
With `O=C([C@H]1CCN1S(=O)(=O)c1c(F)c(F)c(F)c(F)c1F)N(Cc1ccc(C2CCCCC2)cn1)c1ccc2c(=O)[nH]cnc2c1`, the EC50 in the experiment on MDA-MB-231 [1] was determined as 3.3 µM; in the experiment on MCF7, 3.6 µM; in the experiment on MCF-10A, 4 µM; with MDA-MB-468 [4] it was 1.5 µM.
In the case of `O=C(O)c1ccc(N(Cc2ccc(C3CCCCC3)cn2)C(=O)[C@H]2CCN2S(=O)(=O)c2c(F)c(F)c(F)c(F)c2F)cn1`, in experiment [3], the IC50 was above 2 µM.
Turning to `NC(=O)c1ccc(N(Cc2ccc(C3CCCCC3)cn2)C(=O)[C@H]2CCN2S(=O)(=O)c2c(F)c(F)c(F)c(F)c2F)cc1O`, the EC50 in the experiment on MDA-MB-231 [1] worked out at 2.9 µM; in the experiment with MCF7, 4.6 µM; in the experiment on MCF-10A it was 7.2 µM; in the experiment with MDA-MB-468 [4], 2.6 µM.
Turning to `COc1ccc(S(=O)(=O)Nc2cc(-c3c(O)ccc4ccccc34)c(O)c3ccccc23)cc1` [C-188-9], the EC50 was found to be 13.8 µM with MCF7 and 25.7 µM in the experiment with MDA-MB-231 [6] (MDA-MB-231, 72 h).
In the case of `O=C(NO)c1ccc(N(Cc2ccc(C3CCCCC3)cc2)C(=O)[C@H]2CCN2S(=O)(=O)c2c(F)c(F)c(F)c(F)c2F)cc1O`, the EC50 in the experiment on MDA-MB-231 [1] was 5.1 µM; in the experiment on MCF7 it was 9.7 µM; in the experiment on MCF-10A, 7.5 µM; in the experiment with MDA-MB-468 [4], 6.4 µM. For the same compound, the inhibition entry (in the experiment with NIH3T3; in experiment [2]) was “Active” each time.
As for `O=C(O)c1ccc(N(Cc2ccc(C3CCCC3)cc2)C(=O)[C@H]2CCN2S(=O)(=O)c2c(F)c(F)c(F)c(F)c2F)cc1O`, the inhibition entry (in the experiment on NIH3T3; in experiment [2]) was “Active” in each case.
